In paper PMC5616077 (Toxicology Reports, 2016):

Assays:
Format in all cases: cell-based, human
[1] = MTT assay; details: human, HaCaT wild-type (WT) cells
[2] = system: HaCaT WT cells; assay: Targeted metabolomics; details: 48 h; for change of Gln level vs control (in words) / change of PCaa_C36:2 level vs control (in words) / C4:1 concentration / C4 concentration / C6 (C4:1-DC) concentration / C10:2 concentration / C12-DC concentration / C12:1 concentration / C18:1-OH concentration / C18:2 concentration / Gln concentration / PCaa_C32:2 concentration / PCaa_C36:2 concentration / PCae_C32:1 concentration / PCae_C34:2 concentration / PCae_C34:3 concentration / PCae_C36:2 concentration / PCae_C36:3 concentration / PCae_C38:1 concentration / PCae_C38:2 concentration / PCae_C38:3 concentration / PCae_C38:4 concentration / PCae_C40:4 concentration / PCae_C40:5 concentration / SM_C16:1 concentration / alpha-AAA concentration: CRY 1 μM; for C4:1 concentration / C4 concentration / C6 (C4:1-DC) concentration / C10:2 concentration / C12-DC concentration / C12:1 concentration / C18:1-OH concentration / C18:2 concentration / Gln concentration / PCaa_C32:2 concentration / PCaa_C36:2 concentration / PCae_C32:1 concentration / PCae_C34:2 concentration / PCae_C34:3 concentration / PCae_C36:2 concentration / PCae_C36:3 concentration / PCae_C38:1 concentration / PCae_C38:2 concentration / PCae_C38:3 concentration / PCae_C38:4 concentration / PCae_C40:4 concentration / PCae_C40:5 concentration / SM_C16:1 concentration / alpha-AAA concentration: mean ± SD
How it was run: (§1)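 Cells in DMEM with 10% FCS were seeded at 1 × 10^5 cells/mL and exposed 24 h later for 48 h, 4 replicates; vehicle controls got 0.1% DMSO. Cells were washed with ice-cold 155 mM ammonium formate pH 7.4, pelleted, weighed and snap-frozen. Extracts went on the p180 kit with isotope-labelled standards, phenylisothiocyanate derivatisation and 5 mM ammonium acetate/methanol extraction. Read by LC–MS/MS (positive) and FIA-MS/MS (±), MRM; μM normalised to pellet weight.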

[3] = system: HaCaT AHR-KD cells; assay: Targeted metabolomics; details: 48 h, BAP 1 μM, CRY 1 μM, DALP 0.01 μM
How it was run: as §1

[4] = MTT assay; details: human, HaCaT AHR knockdown (AHR-KD) cells
[5] = system: HaCaT AHR-KD cells; assay: MTT assay; details: HaCaT AHR-KD, 48 h, up to 20 μM
[6] = system: CYP1A1; assay: Western blot, protein level; details: HaCaT WT, 24 h and 48 h
[7] = system: CYP1B1; assay: Real-time PCR, AHR target gene induction; details: 24 h
[8] = system: CYP1A1; assay: Real-time PCR, AHR target gene induction; details: 24 h, BAP/CRY 0.1-3.5 μM
[9] = system: HaCaT WT cells; assay: MTT assay; details: HaCaT WT, 48 h, up to 20 μM
[10] = system: HaCaT WT cells; assay: Enzymatic determination of glutamine; details: 48 h, BAP 1 μM, CRY 1 μM, DALP 0.01 μM
[11] = system: CYP1B1; assay: Western blot, protein level; details: HaCaT WT, 24 h and 48 h

Row | Structure (SMILES) | change of Gln level vs control (in words) ([2]; BAP 1 μM, DALP 0.01 μM) | change of PCaa_C36:2 level vs control (in words) ([2]; BAP 1 μM, DALP 0.01 μM) | C4:1 concentration ([2]; BAP 1 μM, DALP 0.01 μM) [nmol/g pellet weight] | C4 concentration ([2]; BAP 1 μM, DALP 0.01 μM) [nmol/g pellet weight] | C6 (C4:1-DC) concentration ([2]; BAP 1 μM, DALP 0.01 μM) [nmol/g pellet weight] | C10:2 concentration ([2]; BAP 1 μM, DALP 0.01 μM) [nmol/g pellet weight] | C12-DC concentration ([2]; BAP 1 μM, DALP 0.01 μM) [nmol/g pellet weight] | C12:1 concentration ([2]; BAP 1 μM, DALP 0.01 μM) [nmol/g pellet weight] | C18:1-OH concentration ([2]; BAP 1 μM, DALP 0.01 μM) [nmol/g pellet weight] | C18:2 concentration ([2]; BAP 1 μM, DALP 0.01 μM) [nmol/g pellet weight] | Gln concentration ([2]; BAP 1 μM, DALP 0.01 μM) [nmol/g pellet weight] | PCaa_C32:2 concentration ([2]; BAP 1 μM, DALP 0.01 μM) [nmol/g pellet weight] | PCaa_C36:2 concentration ([2]; BAP 1 μM, DALP 0.01 μM) [nmol/g pellet weight] | PCae_C32:1 concentration ([2]; BAP 1 μM, DALP 0.01 μM) [nmol/g pellet weight] | PCae_C34:2 concentration ([2]; BAP 1 μM, DALP 0.01 μM) [nmol/g pellet weight] | PCae_C34:3 concentration ([2]; BAP 1 μM, DALP 0.01 μM) [nmol/g pellet weight] | PCae_C36:2 concentration ([2]; BAP 1 μM, DALP 0.01 μM) [nmol/g pellet weight] | PCae_C36:3 concentration ([2]; BAP 1 μM, DALP 0.01 μM) [nmol/g pellet weight] | PCae_C38:1 concentration ([2]; BAP 1 μM, DALP 0.01 μM) [nmol/g pellet weight] | PCae_C38:2 concentration ([2]; BAP 1 μM, DALP 0.01 μM) [nmol/g pellet weight] | other results
1 | c1ccc2c(c1)cc1ccc3cccc4ccc2c1c34 [BAP, benzo[a]pyrene] | strongly lowered | increased | 1.1 ± 0.1 | 2.5 ± 0.3 | 2.3 ± 0.2 | 1.0 ± 0.1 | 3.8 ± 0.2 | 1.2 ± 0.1 | 0.9 ± 0.1 | 1.0 ± 0.1 | 77.1 ± 18.2 | 103.6 ± 11.5 | 2039.2 ± 198.8 | 198.8 ± 17.1 | 238.2 ± 23.8 | 26.8 ± 3.1 | 354.1 ± 28.2 | 108.6 ± 10.5 | 29.7 ± 2.2 | 74.9 ± 6.3 | viability at 48 h, 20 µM [1]: ~80%; PCae_C38:3 concentration ([2]; BAP 1 μM, DALP 0.01 μM): 33.8 ± 3.9 nmol/g pellet weight; PCae_C38:4 concentration ([2]; BAP 1 μM, DALP 0.01 μM): 69.0 ± 7.3 nmol/g pellet weight; PCae_C40:4 concentration ([2]; BAP 1 μM, DALP 0.01 μM): 11.7 ± 1.5 nmol/g pellet weight; PCae_C40:5 concentration ([2]; BAP 1 μM, DALP 0.01 μM): 30.0 ± 2.5 nmol/g pellet weight; SM_C16:1 concentration ([2]; BAP 1 μM, DALP 0.01 μM): 35.3 ± 3.4 nmol/g pellet weight; alpha-AAA concentration ([2]; BAP 1 μM, DALP 0.01 μM): 5.7 ± 1.8 nmol/g pellet weight; change of alpha-AAA level vs control (in words) ([2]; BAP 1 μM, DALP 0.01 μM): strong down-regulation; change of carnitines (e.g. C18:2) vs control (in words) ([2]; BAP 1 μM, DALP 0.01 μM): strong up-regulation; change of Gln level vs control (in words) [3]: decreased
2 | c1ccc2c(c1)ccc1c3ccccc3ccc21 [CRY, chrysene] | weakly | increased | 0.9 ± 0.2 | 2.3 ± 0.5 | 1.9 ± 0.3 | 0.9 ± 0.1 | 3.3 ± 0.6 | 1.0 ± 0.2 | 0.8 ± 0.1 | 0.8 ± 0.1 | 114.3 ± 12.8 | 127.8 ± 17.3 | 2097.1 ± 262.1 | 231.2 ± 36.0 | 275.4 ± 48.2 | 29.7 ± 5.0 | 385.0 ± 53.6 | 120.5 ± 17.9 | 29.9 ± 5.0 | 78.0 ± 13.3 | EC50 at 48 h [4]: 2000 nM; cytotoxicity / cell viability (in words) [5]: strong cytotoxic effects; CYP1A1 protein induction (in words) [6]: moderate induction; CYP1B1 mRNA induction (in words) ([7]; HaCaT AHR-KD, CRY 0.1-3.5 μM): no significant induction; CYP1B1 mRNA induction (in words) ([7]; HaCaT WT, BAP/CRY 0.1-3.5 μM, DALP 0.01-0.03 μM): inducing both genes in WT cells but less strongly; CYP1A1 mRNA induction (in words) ([8]; HaCaT AHR-KD): no significant induction; CYP1A1 mRNA induction (in words) ([8]; HaCaT WT, DALP 0.01-0.03 μM): inducing both genes in WT cells but less strongly; cytotoxicity / cell viability (in words) [9]: strong cytotoxic effects; EC50 at 48 h ([1]; calculated EC50 (cytotoxicity, viability), HaCaT WT, 48 h, MTT): 3800 nM; SM, AC, LPC and BA concentrations vs control (in words) ([2]; 1 μM): remained completely unaffected; PCae_C38:3 concentration ([2]; BAP 1 μM, DALP 0.01 μM): 34.7 ± 5.8 nmol/g pellet weight; PCae_C38:4 concentration ([2]; BAP 1 μM, DALP 0.01 μM): 70.5 ± 9.1 nmol/g pellet weight; PCae_C40:4 concentration ([2]; BAP 1 μM, DALP 0.01 μM): 12.8 ± 2.0 nmol/g pellet weight; PCae_C40:5 concentration ([2]; BAP 1 μM, DALP 0.01 μM): 33.3 ± 4.2 nmol/g pellet weight; SM_C16:1 concentration ([2]; BAP 1 μM, DALP 0.01 μM): 35.0 ± 3.8 nmol/g pellet weight; alpha-AAA concentration ([2]; BAP 1 μM, DALP 0.01 μM): 14.2 ± 3.8 nmol/g pellet weight; relative Gln level, enzymatic assay (in words) [10]: could not confirm the effect; CYP1B1 protein induction (in words) [11]: moderate induction
